{
  "source": "ChEMBL document CHEMBL1153228",
  "about": "“Synthesis and in vivo evaluation of bicyclic gababutins” (Bioorg Med Chem Lett, 2010)",
  "key": {"[1]": {"target": "Voltage-dependent calcium channel alpha2delta subunit (Sus scrofa, UniProt O77773)", "sequence (O77773 whole entry)": "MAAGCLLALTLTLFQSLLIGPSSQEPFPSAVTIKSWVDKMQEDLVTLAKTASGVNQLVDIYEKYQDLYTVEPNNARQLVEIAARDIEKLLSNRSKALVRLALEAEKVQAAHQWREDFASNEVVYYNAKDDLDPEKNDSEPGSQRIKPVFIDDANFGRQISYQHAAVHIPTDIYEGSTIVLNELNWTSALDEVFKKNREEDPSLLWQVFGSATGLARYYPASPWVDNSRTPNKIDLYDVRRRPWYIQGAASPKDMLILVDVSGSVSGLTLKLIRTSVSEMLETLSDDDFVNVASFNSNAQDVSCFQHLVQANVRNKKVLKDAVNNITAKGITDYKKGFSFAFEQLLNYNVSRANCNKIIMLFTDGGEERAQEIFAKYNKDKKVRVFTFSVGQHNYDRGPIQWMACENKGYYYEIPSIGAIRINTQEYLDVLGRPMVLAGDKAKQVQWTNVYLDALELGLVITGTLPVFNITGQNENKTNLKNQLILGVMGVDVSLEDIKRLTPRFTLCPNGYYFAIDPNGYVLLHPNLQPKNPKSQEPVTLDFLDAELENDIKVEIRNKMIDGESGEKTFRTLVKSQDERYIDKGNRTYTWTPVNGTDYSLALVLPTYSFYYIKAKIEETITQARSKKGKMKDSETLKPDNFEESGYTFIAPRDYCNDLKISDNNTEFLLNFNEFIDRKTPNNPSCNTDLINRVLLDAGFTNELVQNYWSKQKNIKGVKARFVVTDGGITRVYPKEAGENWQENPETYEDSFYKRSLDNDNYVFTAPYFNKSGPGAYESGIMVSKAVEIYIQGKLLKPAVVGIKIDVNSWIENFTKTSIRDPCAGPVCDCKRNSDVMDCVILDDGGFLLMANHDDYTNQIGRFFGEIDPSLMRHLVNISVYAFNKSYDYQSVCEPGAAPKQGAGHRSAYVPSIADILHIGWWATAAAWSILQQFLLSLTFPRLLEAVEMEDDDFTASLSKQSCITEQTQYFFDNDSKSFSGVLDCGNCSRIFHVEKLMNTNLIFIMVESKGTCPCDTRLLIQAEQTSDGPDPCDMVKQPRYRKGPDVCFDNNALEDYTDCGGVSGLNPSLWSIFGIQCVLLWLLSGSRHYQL", "test": "Displacement of [3H]gabapentin from calcium channel alpha2delta in pig cerebral cortex membrane after 30 mins", "assay_type": "cell membranes"}, "[2]": {"test": "Inhibition of L-type amino acid transporter expressed in CHO cells assessed as inhibition of [3H]leucine uptake", "assay_type": "cell-based"}, "[3]": {"test": "Bioavailability in rat", "assay_type": "ADME, organism-based", "details": "in vivo"}, "[4]": {"test": "Elimination half life in rat", "assay_type": "ADME, organism-based", "details": "in vivo"}, "[5]": {"test": "Clearance in rat", "assay_type": "ADME, organism-based", "details": "in vivo"}, "Rattus norvegicus [6]": {"system": "Rattus norvegicus", "test": "Analgesic activity in rat chronic constriction injury weight model assessed as inhibition of pain effect at 3 to 10 mg/kg, po", "assay_type": "functional, organism-based", "how_it_was_run": "(§1)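 Rat sciatic-nerve chronic constriction model: loose ligatures placed around the sciatic nerve produce hypersensitivity in one hind paw. Weight borne on each hind paw is measured, and the read-out is the difference between the ipsilateral (affected) and contralateral (unaffected) paw.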"}, "[7]": {"test": "Lipophilicity, log D at pH 7.4", "assay_type": "physicochemical", "details": "buffer"}, "Rattus norvegicus [8]": {"system": "Rattus norvegicus", "test": "Analgesic activity in intrathecally dosed rat chronic constriction injury weight model assessed as inhibition of pain effect", "assay_type": "functional, organism-based", "how_it_was_run": "as §1"}},
  "note": "Active and inactive are the calls of the source. No cut-off for these calls is given here.",
  "data": [
    {"smiles": "NC[C@@]1(CC(=O)O)C[C@H]2CCCC[C@H]2C1", "values": [
      {"measurement": "IC50", "setting": "[1]", "result": "> 10", "unit": "µM"}
    ]},
    {"smiles": "C[C@H]1CC(CN)(CC(=O)O)C[C@@H]1C", "note": "(relative stereo) [ATAGABALIN]", "values": [
      {"measurement": "IC50", "setting": "[1]", "result": 0.022, "unit": "µM"},
      {"measurement": "IC50", "setting": "[2]", "result": 10, "unit": "µM"}
    ]},
    {"smiles": "NCC1(CC(=O)O)CC2CCCCC2C1", "note": "(racemic)", "values": [
      {"measurement": "IC50", "setting": "[1]", "result": "> 10", "unit": "µM"}
    ]},
    {"smiles": "NC[C@@]1(CC(=O)O)CC2CCCC21", "note": "(mixture of isomers)", "values": [
      {"measurement": "IC50", "setting": "[1]", "result": 2.8, "unit": "µM"}
    ]},
    {"smiles": "NC[C@@]1(CC(=O)O)C[C@H]2CC[C@H]2C1", "values": [
      {"measurement": "IC50", "setting": "[1]", "result": 0.332, "unit": "µM"}
    ]},
    {"smiles": "NC[C@]1(CC(=O)O)CC2CCCCC21", "note": "(mixture of isomers)", "values": [
      {"measurement": "IC50", "setting": "[1]", "result": 0.6, "unit": "µM"}
    ]},
    {"smiles": "NC[C@]1(CC(=O)O)C[C@H]2CCC[C@H]21", "values": [
      {"measurement": "IC50", "setting": "[1]", "result": 0.046, "unit": "µM"},
      {"measurement": "IC50", "setting": "[2]", "result": "> 10000", "unit": "µM"},
      {"measurement": "bioavailability", "setting": "[3]", "result": 100, "unit": "%"},
      {"measurement": "half-life", "setting": "[4]", "result": 2.3, "unit": "h"},
      {"measurement": "clearance", "setting": "[5]", "result": 4.5, "unit": "mL/min/kg"},
      {"measurement": "Activity", "setting": "Rattus norvegicus [6]", "result": "Active"},
      {"measurement": "logD", "setting": "[7]", "result": -1}
    ]},
    {"smiles": "NC[C@@]1(CC(=O)O)CC2CCCCC21", "note": "(mixture of isomers)", "values": [
      {"measurement": "IC50", "setting": "[1]", "result": 3.09, "unit": "µM"}
    ]},
    {"smiles": "NC[C@@]1(CC(=O)O)C[C@H]2CCC[C@H]2C1", "values": [
      {"measurement": "IC50", "setting": "[1]", "result": "> 10", "unit": "µM"}
    ]},
    {"smiles": "C[C@@H]1C[C@@](CN)(CC(=O)O)C[C@@H]1C", "values": [
      {"measurement": "IC50", "setting": "[1]", "result": 0.107, "unit": "µM"},
      {"measurement": "IC50", "setting": "[2]", "result": 7, "unit": "µM"}
    ]},
    {"smiles": "NC[C@]1(CC(=O)O)C[C@H]2CCC[C@H]2C1", "values": [
      {"measurement": "IC50", "setting": "[1]", "result": 2.6, "unit": "µM"}
    ]},
    {"smiles": "NC[C@]1(CC(=O)O)CC2CCCC21", "note": "(mixture of isomers)", "values": [
      {"measurement": "IC50", "setting": "[1]", "result": 0.025, "unit": "µM"}
    ]},
    {"smiles": "NCC1(CC(=O)O)CC2CCCC2C1", "note": "(racemic)", "values": [
      {"measurement": "IC50", "setting": "[1]", "result": "> 10", "unit": "µM"}
    ]},
    {"smiles": "NC[C@@]1(CC(=O)O)C[C@@H]2CCC[C@@H]21", "values": [
      {"measurement": "IC50", "setting": "[1]", "result": 0.019, "unit": "µM"},
      {"measurement": "IC50", "setting": "[2]", "result": 6930, "unit": "µM"},
      {"measurement": "Activity", "setting": "Rattus norvegicus [8]", "result": "Active"}
    ]},
    {"smiles": "NC[C@]1(CC(=O)O)C[C@H]2CCCC[C@H]2C1", "values": [
      {"measurement": "IC50", "setting": "[1]", "result": 0.72, "unit": "µM"}
    ]},
    {"smiles": "NCC1(CC(=O)O)CC2CCC2C1", "note": "(racemic)", "values": [
      {"measurement": "IC50", "setting": "[1]", "result": 2.9, "unit": "µM"}
    ]},
    {"smiles": "NC[C@]1(CC(=O)O)CCC2CCCC21", "note": "(mixture of isomers)", "values": [
      {"measurement": "IC50", "setting": "[1]", "result": 7.18, "unit": "µM"}
    ]},
    {"smiles": "NC[C@]1(CC(=O)O)C[C@H]2CC[C@H]2C1", "values": [
      {"measurement": "IC50", "setting": "[1]", "result": 0.038, "unit": "µM"},
      {"measurement": "IC50", "setting": "[2]", "result": 38, "unit": "µM"},
      {"measurement": "bioavailability", "setting": "[3]", "result": 84, "unit": "%"},
      {"measurement": "half-life", "setting": "[4]", "result": 2.4, "unit": "h"},
      {"measurement": "clearance", "setting": "[5]", "result": 4.3, "unit": "mL/min/kg"},
      {"measurement": "Activity", "setting": "Rattus norvegicus [6]", "result": "Active"},
      {"measurement": "logD", "setting": "[7]", "result": -1}
    ]}
  ]
}
